Values belong to the compound of their own block, whether it stands above or below them. Activity calls are given as the source filed them. The calls are words filed in the database; no cut-off is given here.
Columns and labels:
[1] = Plasma protein binding in mouse at 2 uM incubated for 4 to 24 hrs by equilibrium dialysis method; type: ADME, cell-free; details: time 4-24 hrs, read-out: PPB
In short: (§1)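 Rapid equilibrium dialysis in mouse, rat, dog, monkey or human plasma for 4 or 24 h at 2 μM.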

[2] = Plasma protein binding in rat at 2 uM incubated for 4 to 24 hrs by equilibrium dialysis method; type: ADME, cell-free; details: time 4-24 hrs, read-out: PPB (converted); in short: as §1
[3] = Plasma protein binding in Cynomolgous monkey at 2 uM incubated for 4 to 24 hrs by equilibrium dialysis method; type: ADME, cell-free, Macaca fascicularis; details: cynomolgus monkey, time 4-24 hrs, read-out: PPB (converted); in short: as §1
[4] = Prodrug conversion in Sprague-Dawley rat assessed as formation of N-(3-cyano-4-fluorophenyl)-4-(2-((3-ethynyloxetan-3-yl)amino)-2-oxoacetyl)-1,3,5-trimethyl-1H-pyrrole-2-carboxamide metabolite at 37.8 mg/kg, po measured for 24 hrs; type: ADME, organism-based; details: in vivo
In short: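 Single oral prodrug dose at molar equivalent of 30 mg/kg (rats) or […] of parent in 95% PEG 400/5% copovidone; whole blood collected into 4 volumes 75% MeOH/25% acetonitrile, centrifuged, parent quantified by LC-MS/MS; noncompartmental PK analysis.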

[5] = biological target: Solute carrier family 22 member 6 (Homo sapiens, UniProt Q4U2R8); assay: Inhibition of OAT1 (unknown origin) transfected in HEK293 cells; type: cell-based
In short: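 HEK-293 cells transfected with the uptake transporter; uptake of known probe substrates measured with test compound at eight concentrations (0.0229–50.0 μM or 0.0457–100 μM); inhibition at each concentration used to calculate IC50.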

Hepatitis B virus [6] = assay: Antiviral activity against HBV infected in human HepG2.117 cells by qPCR analysis; type: functional, organism-based
In short: (§2)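 HepG2.117 cells (integrated genotype D HBV genome, Tet-off promoter; kept in 1 μg/mL doxycycline) were seeded at 20,000 cells/well and given serial compound dilutions (2% DMSO) for 3 days at 37 °C. Lysates were taken in 0.33% NP40. Intracellular HBV DNA was quantified by qPCR and EC50/EC90 derived. For serum shift, 40% human serum was present during incubation. Mean ± SEM, n=3 (serum) or 13.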

Hepatitis B virus [7] = assay: Antiviral activity against HBV genotype D infected in human HepG2.117 cells assessed as decrease in HBV DNA production in presence of 40 percent human serum by qPCR analysis; type: functional, organism-based; in short: as §2
Hepatitis B virus [8] = assay: Antiviral activity against HBV infected in human primary hepatocyte cells assessed as decrease in HBV RNA production pre-infected cells with virus followed by compound treatment for 3 days and subsequent replacement of medium with compound measured after 4 days by qPCR analysis; type: functional, organism-based
[9] = Apparent permeability across apical to basal side in human Caco-2 cells at 1 uM incubated for 1 hr; type: ADME, cell-based
In short: (§3)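 Bidirectional transport across Caco-2 cells in HBSS, pH 7.4, 0.1% final DMSO. Compound was tested at 1 or 2 μM for 1 h at 37 °C, 5% CO2. Apical and basal samples gave apparent permeability A→B and B→A, and the efflux ratio.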

[10] = Efflux ratio of apparent permeability in human Caco-2 cells at 1 uM incubated for 1 hr; type: ADME, cell-based; in short: as §3
[11] = Ratio of drug concentration in blood to plasma in mouse at 5 uM incubated for 60 mins; type: ADME, cell-free
In short: (§4)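 Compound at 5 μM in whole blood of each species, 37 ± 1 °C for 60 min; blood-to-plasma ratio and red blood cell partitioning determined.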

[12] = Ratio of drug concentration in blood to plasma in Cynomolgous monkey at 5 uM incubated for 60 mins; type: ADME, cell-free, Macaca fascicularis; details: cynomolgus monkey; in short: as §4
[13] = Ratio of drug concentration in blood to plasma in human at 5 uM incubated for 60 mins; type: ADME, cell-free; in short: as §4
[14] = Clearance in C57BL/6J mouse at 1 mg/kg, iv by LC-MS/MS analysis; type: ADME, organism-based; details: in vivo
In short: (§5)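 Single dose to fasted male C57BL6 mice, Sprague-Dawley rats, beagle dogs and cynomolgus monkeys, either IV at 1 mg/kg or PO as a solution at 5 mg/kg, in 80% PEG 400 in water. Plasma concentrations were measured by LC-MS/MS. PK parameters come from noncompartmental analysis using nominal doses and nominal sampling times.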

[15] = Half life in C57BL/6J mouse at 5 mg/kg, po by LC-MS/MS analysis; type: ADME, organism-based; details: in vivo; in short: as §5
[16] = Clearance in Sprague-Dawley rat at 1 mg/kg, iv by LC-MS/MS analysis; type: ADME, organism-based; details: in vivo; in short: as §5
[17] = Clearance in Beagle dog at 1 mg/kg, iv by LC-MS/MS analysis; type: ADME, organism-based, Canis lupus familiaris; details: in vivo; in short: as §5
[18] = Volume of distribution at steady state in Cynomolgous monkey at 1 mg/kg, iv by LC-MS/MS analysis; type: ADME, organism-based, Macaca fascicularis; details: cynomolgus monkey, in vivo, read-out: Vdss
In short: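 Fasted males (C57BL6 mice, Sprague−Dawley rats, beagle dogs, cynomolgus monkeys) given a single IV dose of 1 mg/kg in 80% PEG 400 in water. Plasma concentrations measured by LC-MS/MS. Vss derived by noncompartmental analysis using nominal dose and nominal sampling times.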

[19] = Half life in Cynomolgous monkey at 1 mg/kg, iv by LC-MS/MS analysis; type: ADME, organism-based, Macaca fascicularis; details: cynomolgus monkey, in vivo; in short: as §5
[20] = Tmax in Cynomolgous monkey at 5 mg/kg, po by LC-MS/MS analysis; type: ADME, organism-based, Macaca fascicularis; details: cynomolgus monkey, in vivo
In short: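 Fasted males (C57BL6 mice, Sprague−Dawley rats, beagle dogs, cynomolgus monkeys) given a single oral solution dose of 5 mg/kg in 80% PEG 400 in water. Plasma sampled over time, analysed by LC-MS/MS. Noncompartmental analysis used nominal doses and nominal sampling times.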

[21] = AUC (infinity) in Cynomolgous monkey at 5 mg/kg, po by LC-MS/MS analysis; type: ADME, organism-based, Macaca fascicularis; details: cynomolgus monkey, in vivo; in short: as §5
Hepatitis B virus [22] = assay: Antiviral activity against AAV-Hepatitis B virus infected in C57BL/6 mouse assessed as reduction in baseline HBV DNA production at 15 mg/kg, po bid measured after 56 days; type: functional; details: time 56 day
Mus musculus = assay: Effect on HBsAg level in C57BL/6 mouse infected with AAV-Hepatitis B virus at 15 to 50 mg/kg, po qd for 56 days followed by induction of compound washout period for 14 days; type: functional, organism-based; details: dose 15-50 mg/kg, time 70.0 day
[23] = Toxicity in C57BL/6 mouse infected with AAV-Hepatitis B virus assessed as change in body weight at 15 mg/kg, po bid for 56 days followed by induction of compound washout period for 14 days; type: organism-based; details: in vivo, 1680 h, time 70 day
Cav1.2 = assay: Inhibition of Cav1.2 (unknown origin) expressed in mammalian cells at 10 uM by automated patch-clamp method; type: toxicity, cell-based, Homo sapiens; details: mammalian cells expressing Cav1.2
In short: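 Currents of hERG, Nav1.5 or Cav1.2 channels expressed in mammalian cells recorded by automated patch clamp (QPatch 48) at room temperature.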

[24] = Effect on mitochondrial activity in human HepG2 cells upto 10 uM; type: toxicity, cell-based; details: hepg2, 10 µM
[25] = Effect on cell proliferation in bone marrow (unknown origin) upto 10 uM; type: toxicity, tissue-based

Sequence of Solute carrier family 22 member 6 (Q4U2R8 whole entry): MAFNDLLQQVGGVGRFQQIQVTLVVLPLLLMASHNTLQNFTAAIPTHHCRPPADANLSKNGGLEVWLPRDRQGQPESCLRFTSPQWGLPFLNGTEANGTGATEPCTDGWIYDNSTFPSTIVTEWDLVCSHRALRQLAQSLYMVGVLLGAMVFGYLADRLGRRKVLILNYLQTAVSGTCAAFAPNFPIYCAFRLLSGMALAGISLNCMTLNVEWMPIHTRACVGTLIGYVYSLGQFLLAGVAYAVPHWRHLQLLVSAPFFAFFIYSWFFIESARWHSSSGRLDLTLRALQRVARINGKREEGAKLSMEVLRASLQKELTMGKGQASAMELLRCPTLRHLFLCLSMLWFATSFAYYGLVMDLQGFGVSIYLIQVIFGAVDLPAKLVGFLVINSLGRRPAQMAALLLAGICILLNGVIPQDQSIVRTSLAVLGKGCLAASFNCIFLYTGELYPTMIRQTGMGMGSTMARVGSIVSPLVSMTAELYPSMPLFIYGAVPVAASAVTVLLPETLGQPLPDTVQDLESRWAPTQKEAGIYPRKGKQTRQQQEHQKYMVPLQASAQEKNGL

fraction unbound at 2 µM [1]: 0.0913
fraction unbound at 2 µM [2]: 0.025
fraction unbound at 2 µM [3]: 0.126
Drug metabolism [4]: metabolite_detected
IC50 [5]: 10800 nM
Compound: C#CC1(N(COP(=O)([O-])[O-])C(=O)C(=O)c2c(C)c(C(=O)Nc3ccc(F)c(C#N)c3)n(C)c2C)COC1.[Na+].[Na+]

Compound: C#CC1(NC(=O)C(=O)c2c(C)c(C(=O)Nc3ccc(F)c(C#N)c3)n(C)c2C)COC1
EC50 (Hepatitis B virus [6]): 0.63 nM
EC50 (Hepatitis B virus [7]): 7.48 nM
EC50 (Hepatitis B virus [8]): 54.7 nM
Papp A→B at 1 h, 1 µM [9]: 1.8 ×10⁻⁶ cm/s
efflux ratio at 1 h, 1 µM [10]: 7.8
blood plasma ratio at 1 h, 5 µM [11]: 0.83
blood plasma ratio at 1 h, 5 µM [12]: 0.83
blood plasma ratio at 1 h, 5 µM [13]: 0.73
clearance [14]: 12 mL/min/kg
half-life [15]: 1.55 h
clearance [16]: 6.09 mL/min/kg
clearance [17]: 1.97 mL/min/kg
Vd [18]: 0.89 L/kg
half-life [19]: 1.85 h
Tmax [20]: 1.17 h
AUC(0-inf) [21]: 2190 ng·h/mL
Activity (Hepatitis B virus [22]): -1.47 log10IU/ml
Activity (Mus musculus): inactive
Activity [23]: Non-toxic
IC50 (Cav1.2): > 10000 nM
Activity [24]: Non-toxic
Activity [25]: Non-toxic

— ChEMBL document CHEMBL6092224, “The Discovery and Preclinical Profile of ALG-000184, a Prodrug of the Potent Hepatitis B Virus Capsid Assembly Modulator ALG-001075” (J Med Chem, 2024)
